According to ChEMBL document CHEMBL1129364, “Pyrrolobenzothiazepinones and pyrrolobenzoxazepinones: novel and specific non-nucleoside HIV-1 reverse transcriptase inhibitors with antiviral activity” (J Med Chem, 1996):
Activity calls are given as the source filed them. No cut-off for these calls is given here.

Experiments:
CEM-SS [1] = experiment: (§1) Effective concentration against 50% survival of HIV -1 infected cells relative to uninfected untreated control (in vitro anti HIV-1 activity); format: functional, cell-based; settings: Homo sapiens
In short: (§2)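 HIV-1-infected CEM T4 lymphocytes were scored for protection from cell death. […] An AZT-treated positive control was run at the same time.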

[2] = Selective index is the ratio between IC50 and EC50; format: functional
In short: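 Selectivity index calculated as CEM-SS cytotoxic IC50 divided by anti-HIV-1 EC50.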

CEM-SS [3] = experiment: Cytotoxic concentration against 50% survival of uninfected untreated control CEM-SS cells; format: cell-based; settings: Homo sapiens
[4] = test system: Human immunodeficiency virus 1; experiment: Inhibitory activity against HIV-1 (A-17 cell lines); NA ='Not active'; format: functional, organism-based
In short: (§3)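 ED50 measured against a panel of viruses in MT-2, MT-4 and CEM-SS cells. The panel comprised HIV-1 (6S) and (6R), the pyridinone-resistant strain A-17, HIV-1 IIIB, HIV-1 RF, a diphenyl sulfone-resistant HIV, N119, SIV MAC 251 and HIV-2 ROD.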

[5] = test system: Human immunodeficiency virus 1; experiment: Effective dose against HIV-1 (IIIB strain); NA ='Not active'; format: functional, organism-based; in short: as §3
[6] = test system: Human immunodeficiency virus 1; experiment: Effective dose against AZT resistant strain; NA ='Not active'; format: functional, organism-based
[7] = test system: Human immunodeficiency virus 2; experiment: Inhibitory activity against HIV-2 (ROD); NA ='Not active'; format: functional, organism-based; in short: as §3
[8] = target: Human immunodeficiency virus type 1 reverse transcriptase (Human immunodeficiency virus 1, UniProt Q72547); experiment: (§4) Compound was tested for Inhibition of HIV-1 RT activity.
In short: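 Recombinant HIV-1 RT (0.1 unit), 37 °C for 30 min in 50 mM Tris·HCl pH 8.2, 1 mM DTT, 80 mM KCl, 12 mM MgCl2, 0.01% Triton X-100. Template-primer poly(rA)/(dT)12-18 with [3H]dTTP or poly(rC)/(dG)12-18 with [3H]dGTP. Compounds added in DMSO (10% final). Stopped with 20% TCA; precipitate counted. IC50 is the mean of at least three experiments.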

MT2 [9] = experiment: IC50 value determined from the inhibition of HIV strain AZT-sensitive activity tested on MT-2 cell lines; format: functional, cell-based; settings: Homo sapiens
MT2 [10] = experiment: ED50 value determined from the inhibition of HIV strain AZT-sensitive activity tested on MT-2 cell lines.; format: functional; settings: Homo sapiens, read-out: ED50 (the source's name)
[11] = as §1; format: functional; settings: Human immunodeficiency virus 1; in short: as §2
[12] = Effective concentration against 50% survival of HIV -1 infected cells relative to uninfected untreated control (in vitro anti HIV-1 activity); NA ='Not active'; format: functional, Human immunodeficiency virus 1; in short: as §2
[13] = target: Human immunodeficiency virus type 1 protease (Human immunodeficiency virus 1, UniProt Q72874); experiment: as §4
In short: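 Recombinant HIV-1 RT (0.1 unit) was incubated 30 min at 37 °C in 50 mM Tris·HCl pH 8.2 with 1 mM DTT, 80 mM KCl, 12 mM MgCl2 and 0.01% Triton X-100. Template-primer was poly(rA)/(dT)12-18 with [3H]dTTP or poly(rC)/(dG)12-18 with [3H]dGTP. DMSO was 10% final. Reactions were stopped with TCA and precipitated radioactivity counted. IC50 is the mean of at least three experiments.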

MT4 [14] = experiment: IC50 value determined from the inhibition of HIV strain AZT-sensitive activity tested on MT-4 cell lines.; format: functional, cell-based; settings: Homo sapiens
[15] = SI - selectivity index determined from the ratio of IC50 to the ED50 determined on MT-4 cell lines of AZT-sensitive HIV strain.; format: functional, MT4
CEM-SS [16] = experiment: ED50 value determined from the inhibition of HIV strain HIV-1 RF, activity tested on CEM-SS cell lines.; format: functional; settings: Homo sapiens, read-out: ED50 (the source's name)
[17] = Selectivity index is the ratio between IC50 and ED50 from HIV-1 (IIIB) on MT-4 cell lines; format: functional, MT4
[18] = test system: Human immunodeficiency virus 2; experiment: In vitro inhibitory activity against HIV-2 (ROD) HIV strain; NT ='Not active'; format: functional, organism-based; in short: as §3
MT4 [19] = experiment: ED50 value determined from the inhibition of HIV strain HIV-1(IIIB), activity tested on MT-4 cell lines.; format: functional; settings: Homo sapiens, read-out: ED50 (the source's name)
CEM-SS [20] = experiment: IC50 value determined from the inhibition of HIV strain HIV-1 RF, activity tested on CEM-SScell lines.; format: functional, cell-based; settings: Homo sapiens
In short: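 Cell-protection assay: HIV-1-infected T4 lymphocytes (CEM-SS) scored for survival. The value is the drug concentration giving 50% survival of infected cells relative to uninfected untreated controls. An AZT-treated positive control was run at the same time under identical conditions. Details follow a previously reported procedure.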

[21] = Selective index is the ratio between IC50 and EC50 from CEM-SS cells; format: functional
[22] = Selectivity index is the ratio between IC50 and ED50 from HIV-1 (6R) on MT-4 cell lines; format: functional, MT4
MT4 [23] = experiment: IC50 value determined from the inhibition of HIV strain HIV-1(IIIB), activity tested on MT-4 cell lines.; format: functional, cell-based; settings: Homo sapiens
MT4 [24] = experiment: ED50 value determined from the inhibition of HIV strain AZT-sensitive activity tested on MT-4 cell lines.; format: functional; settings: Homo sapiens, read-out: ED50 (the source's name)
[25] = test system: Human immunodeficiency virus 1; experiment: In vitro inhibitory activity against HIV-1 (A-17) HIV strain; NT ='Not active'; format: functional, organism-based; in short: as §3
MT4 [26] = experiment: ED50 value determined from the inhibition of HIV strain HIV-1 (6R), activity tested on MT-4 cell lines.; format: functional; settings: Homo sapiens, read-out: ED50 (the source's name)
MT4 [27] = experiment: IC50 value determined from the inhibition of HIV strain HIV-1 (6R), activity tested on MT-4 cell lines.; format: functional, cell-based; settings: Homo sapiens
[28] = Effective concentration against 50% survival of HIV -1 infected cells relative to uninfected untreated control (in vitro anti HIV-1 activity); NA =' Not active'; format: functional, Human immunodeficiency virus 1; in short: as §2

With `Cc1cn([C@H]2C[C@H](N=[N+]=[N-])[C@@H](CO)O2)c(=O)[nH]c1=O` [ZIDOVUDINE] the EC50 (CEM-SS [1]) was 0.0019 µM, the SI [2] was 526 and the IC50 (CEM-SS [3]) was over 1 µM.

In the case of `CCC1(c2ccccc2)Sc2ccccc2-n2cccc2C1=O` (stereo unspecified), the Activity [4] is reported as “inactive”, the SI [2] is reported as 55.2 and the Activity [5] is reported as “inactive”. For the same compound, the Activity [6] was “inactive”, the Activity [7] was “inactive” and the IC50 [8] was 15 µM. For the same compound, the IC50 (MT2 [9]) was 110 µM, the IC50 (CEM-SS [3]) was 100 µM and the EC50 (MT2 [10]) was 8.7 µM. It also gave an EC50 [11] of 1.8 µM.

With `O=C1c2cccn2-c2ccccc2SC1c1ccccc1` (stereo unspecified) the IC50 [8] was 100 µM and the IC50 (CEM-SS [3]) was 18.3 µM.

In the case of `CCC1(c2ccccc2)Oc2cc3ccccc3cc2-n2cccc2C1=O` (stereo unspecified), the IC50 [8] is reported as 150 µM.

`O=C1c2cccn2-c2ccccc2OC1(CC1CC1)c1ccccc1` (stereo unspecified) gave an IC50 [8] of over 500 µM and an IC50 (CEM-SS [3]) of 11.8 µM.

With `CCC1(CC=C(C)C)Oc2ccccc2-n2cccc2C1=O` (stereo unspecified) the SI [2] was 35, the IC50 (CEM-SS [3]) was 45.2 µM and the EC50 [11] was 1.35 µM.

Work on `C=CCC1(c2ccccc2)Oc2ccccc2-n2cccc2C1=O` (stereo unspecified) yielded an SI [2] of 9, an IC50 [8] of 25 µM and an IC50 (CEM-SS [3]) of 6.4 µM. It also gave an EC50 [11] of 0.71 µM.

With `CCC1(c2ccccc2)Sc2ccc(C)cc2-n2cccc2C1=O` (stereo unspecified) the IC50 [8] was over 600 µM and the IC50 [12] was “Not Active”.

For `CC1(c2ccccc2)Oc2ccccc2-n2cccc2C1=O` (stereo unspecified), the SI [2] was 19.7, the IC50 [8] was 10 µM and the IC50 (CEM-SS [3]) was 6.9 µM. It also gave an EC50 [11] of 0.35 µM.

`C=CCC1(CC)Oc2ccccc2-n2cccc2C1=O` (stereo unspecified) gave an IC50 [8] of 5 µM.

For `CCC1(c2ccccc2)C(=O)c2cccn2-c2ccccc2S1(=O)=O` (stereo unspecified), the IC50 [8] was over 300 µM.

In the case of `CCCC1(c2ccccc2)Oc2ccccc2-n2cccc2C1=O` (stereo unspecified), the IC50 [8] is reported as 500 µM and the IC50 (CEM-SS [3]) is reported as over 150 µM.

In the case of `CCOC1=C(c2ccccc2)Oc2ccccc2-n2cccc21`, the IC50 [13] is reported as over 300 µM.

In the case of `CCCC1(CC)Oc2ccccc2-n2cccc2C1=O` (stereo unspecified), the IC50 [8] is reported as 10 µM.

Compound `CCC1(c2ccccc2)Oc2ccccc2-n2cccc2C1=O` (stereo unspecified) has an IC50 (MT4 [14]) of 3.3 µM, an SI [15] of 8 and an EC50 (CEM-SS [16]) of 0.12 µM. For the same compound, the SI [17] was 25, the Activity [18] was “inactive” and the EC50 (MT4 [19]) was 0.13 µM. It also gave an IC50 (CEM-SS [20]) of 10.4 µM, an IC50 [8] of 0.25 µM and an SI [21] of 10.4. It also gave an IC50 (CEM-SS [3]) of 4.9 µM, an SI [22] of 1.7 and an IC50 (MT4 [23]) of 3.31 µM. The EC50 (MT4 [24]) was 0.42 µM, the EC50 [11] was 0.47 µM and the Activity [25] was “inactive”. For the same compound, the EC50 (MT4 [26]) was 1.6 µM and the IC50 (MT4 [27]) was 2.9 µM.

For `CC1(c2ccccc2)Sc2ccccc2-n2cccc2C1=O` (stereo unspecified), the IC50 [8] was 5 µM and the EC50 [11] was 0.81 µM.

Compound `CCc1cc(NCc2nc3c(Cl)ccc(Cl)c3o2)c(O)nc1C` [L-697661] has an IC50 [8] of 0.15 µM.

In the case of `O=C1c2cccn2-c2cc3ccccc3cc2OC1c1ccccc1` (stereo unspecified), the IC50 [8] is reported as over 300 µM.

With `CCC1(c2ccccc2)C(=O)c2cccn2-c2ccccc2[S+]1[O-]` (stereo unspecified) the IC50 [8] was 500 µM.

In the case of `CCC1(c2ccccc2)Sc2c(Cl)cccc2-n2cccc2C1=O` (stereo unspecified), the IC50 [8] is reported as 500 µM.

`O=C1c2cccn2-c2ccccc2OC1c1ccccc1` (stereo unspecified) showed an IC50 [8] of over 300 µM.

Work on `CC(C)=CCC1(c2ccccc2)Oc2ccccc2-n2cccc2C1=O` (stereo unspecified) yielded an IC50 [8] of over 500 µM and an IC50 (CEM-SS [3]) of 120 µM.

`CCC1(c2ccc3ccccc3c2)Oc2ccccc2-n2cccc2C1=O` (stereo unspecified) showed an SI [2] of 44, an IC50 [8] of 0.5 µM and an IC50 (CEM-SS [3]) of 37.3 µM. The EC50 [11] was 0.85 µM.

With `CCC1Oc2ccccc2-n2cccc2C1=O` (stereo unspecified) the IC50 [8] was 100 µM.

Work on `O=C1c2cccn2-c2ccccc2OC1c1ccc2ccccc2c1` (stereo unspecified) yielded an IC50 [8] of over 300 µM.

In the case of `CCC1(c2ccccc2)Sc2cccc(Cl)c2-n2cccc2C1=O` (stereo unspecified), the IC50 [28] is reported as “Not Active” and the IC50 [8] is reported as 600 µM.
